{"source": "ChEMBL document CHEMBL4513216", "about": "“Probing the Open Global Health Chemical Diversity Library for Multistage-Active Starting Points for Next-Generation Antimalarials” (ACS Infect Dis, 2020)"}
{"assay": "Toxicity liver stage against HepG2, at 10uM", "type": "cell-based", "set-up": "test concentration 10 uM, cell line HepG2-A16-CD81EGFP", "settings": "human, HepG2-A16-CD81EGFP cells; read-out: INHIBITION", "procedure,_shortened": "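Uninfected HepG2-A16-CD81EGFP cells, 3 × 10^3 per well, 1536-well, plated on prespotted compound at 10 μM final, parasite-free screening media added to match infected plates; puromycin 10 μM positive, DMSO 0.5% negative; run in parallel with 48 h PbLuc assay at 37 °C, 5% CO2; viability by CellTiter-Glo luminescence, normalized to controls.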", "units": {"cytotoxicity at 10 µM": "%"}}
{"smiles": "N[C@H]1CN(C(=O)Cc2cc(F)cc(Cl)c2)C[C@@H]1C1CC1", "cytotoxicity at 10 µM": 0.0152}
{"smiles": "CC(C)CNC(=O)c1ccc2c(=O)n(-c3ccccc3)cnc2c1", "cytotoxicity at 10 µM": -5.52}
{"smiles": "Cc1noc(C2(C)CCCN(C(=O)c3cccnc3)C2)n1", "note": "(stereo not given)", "cytotoxicity at 10 µM": -13.4}
{"smiles": "O=C(NCCc1noc(C2CCCC2)n1)c1cn2ccsc2n1", "cytotoxicity at 10 µM": -0.454}
{"smiles": "C1CC(CO[C@@H]2CC[C@H]3[C@H]2OCCN3CC2CCOCC2)CCO1", "cytotoxicity at 10 µM": 13.7}
{"smiles": "O=C(C1CCCC1)N1CCOc2cccc(F)c21", "cytotoxicity at 10 µM": -2.54}
{"smiles": "COc1ccc(C2CC(=O)c3c(O)cc(O)cc3O2)cc1O", "note": "(stereo not given)", "cytotoxicity at 10 µM": -2.66}
{"smiles": "CC(C)c1nccn1-c1cccc(C2CCN(C)CC2)n1", "cytotoxicity at 10 µM": 0.307}
{"smiles": "O=C(NCCn1nc(-n2cncn2)ccc1=O)c1ccc(F)cc1F", "cytotoxicity at 10 µM": -8.78}
{"smiles": "CC[C@@H](C)[C@H](NC(=O)CCn1cc(C(C)=O)c2ccccc21)C(=O)O", "cytotoxicity at 10 µM": -5.27}
{"smiles": "Cc1ccc(-n2cc(CN3CCOCC3)c(-c3cccc(C)c3)n2)cc1", "cytotoxicity at 10 µM": -0.906}
{"smiles": "Cc1cc(C)c(CNC(=O)N2CCC(N3CCNC3=O)CC2)c(=O)[nH]1", "cytotoxicity at 10 µM": 4.16}
{"smiles": "Cn1c(CN2CCCC(Cn3cncn3)C2)nc2ccccc21", "note": "(stereo not given)", "cytotoxicity at 10 µM": -6.78}
{"smiles": "COc1ccc(C)cc1CC(=O)N1CCN(CC(C)O)CC1", "note": "(stereo not given)", "cytotoxicity at 10 µM": -8.65}
{"smiles": "c1ccc(Cc2noc(CN3CCc4c(ncn4C4CC4)C3)n2)cc1", "cytotoxicity at 10 µM": 2.1}
{"smiles": "CN1CCCN(S(=O)(=O)c2cn(C)cn2)c2cc(F)ccc21", "cytotoxicity at 10 µM": 6.06}
{"smiles": "CC(C)(C)c1noc(-c2nc3c([nH]2)CCCNC3=O)n1", "cytotoxicity at 10 µM": -3.83}
{"smiles": "COC(=O)c1ccc(F)c(Cn2nc(C)cc2C)c1", "cytotoxicity at 10 µM": 4.11}
{"smiles": "O=C(Nc1ccccc1)N1C[C@@H]2C[C@H](C(=O)N3CCOCC3)[C@H](C1)O2", "cytotoxicity at 10 µM": 7.53}
{"smiles": "CCOC(=O)NCCC(=O)NCc1ccc(Oc2cccc(F)c2)nc1", "cytotoxicity at 10 µM": 10.9}
{"smiles": "COc1ccc(CN2Cc3cn(C)nc3C(COCC3CC3)C2)cc1", "note": "(stereo not given)", "cytotoxicity at 10 µM": -78.5}
{"smiles": "CC(Cn1ccnc1)NC(=O)N1CCN(Cc2cccnc2)CC1", "note": "(stereo not given)", "cytotoxicity at 10 µM": 4.31}
{"smiles": "Cc1nc(C(C)(C)C)sc1C(=O)NCCn1cccn1", "cytotoxicity at 10 µM": -3.17}
{"smiles": "O=C1CC2(CCCC2)CC(=O)N1Cc1ncccn1", "cytotoxicity at 10 µM": 1.27}
{"smiles": "O=C(NCCO)C1(Cc2ccccc2-c2cccnc2)CCOCC1", "cytotoxicity at 10 µM": -31.8}
{"smiles": "CC(C#N)CNC(=O)Nc1ccc(-c2cc[nH]n2)cc1", "note": "(stereo not given)", "cytotoxicity at 10 µM": -3.27}
{"smiles": "OCC1CCCN1c1cc(NCc2cc3ccccc3o2)ncn1", "note": "(stereo not given)", "cytotoxicity at 10 µM": 7.53}
{"smiles": "CNC(=O)c1nnc2ccc(N3CCOCC3)cc2n1", "cytotoxicity at 10 µM": 6.86}
{"smiles": "Cc1ccc2c(c1)CN(C(=O)c1cccs1)C(CN(C)C)CO2", "note": "(stereo not given)", "cytotoxicity at 10 µM": -16.5}
{"smiles": "CNC(=O)Cc1csc(NC(=O)C2CSCCC(=O)N2)n1", "note": "(stereo not given)", "cytotoxicity at 10 µM": -4.94}
{"smiles": "O=C([C@@H]1CC[C@@H]2[C@@H](CCN2Cc2ccoc2)O1)N1CCCC1", "cytotoxicity at 10 µM": -10.2}
{"smiles": "N#CCCN(CC1CC1)Cn1cc(Cl)cn1", "cytotoxicity at 10 µM": 4.03}
{"smiles": "Cc1cnn(C2CN(CCOc3cccc(C#N)c3)C2)c1", "cytotoxicity at 10 µM": 5.62}
{"smiles": "COCCN1CCCC(CN(C)c2nc3c(s2)c(C)nn3C)C1", "note": "(stereo not given)", "cytotoxicity at 10 µM": 5.37}
{"smiles": "Cc1noc(C2CCC3(CCN(C(=O)c4cc(C5CC5)on4)CC3)O2)n1", "note": "(stereo not given)", "cytotoxicity at 10 µM": 3.1}
{"smiles": "COCCN(C/C=C/c1ccccc1)Cc1[nH]cnc1C", "cytotoxicity at 10 µM": 10.3}
{"smiles": "CO[C@H]1CCN(c2ncc(F)cn2)[C@@H]2CN(Cc3ccco3)C[C@H]12", "cytotoxicity at 10 µM": 13.5}
{"smiles": "COc1ccc(C[C@H]2CN(C(=O)c3ccn(C)n3)CC[C@H]2OC)cc1", "cytotoxicity at 10 µM": 5.12}
{"smiles": "Cc1cc(CN2CCN(C(=O)NC(C)c3ccncc3)CC2)on1", "note": "(stereo not given)", "cytotoxicity at 10 µM": -5.66}
{"smiles": "COc1ccc(NCCC(=O)NCc2cccnc2N(C)C)cc1", "cytotoxicity at 10 µM": -2.06}
{"smiles": "CCCC(C)N(C)Cc1nnc(-c2ccco2)o1", "note": "(stereo not given)", "cytotoxicity at 10 µM": 2.49}
{"smiles": "Cc1ccc2c(c1)C(NC(=O)C1CCN(S(C)(=O)=O)CC1)CC(C)(C)O2", "note": "(stereo not given)", "cytotoxicity at 10 µM": 2.22}
{"smiles": "CC(C)n1c(C(=O)N2CCCC2)nc2c1CCN(c1ncccn1)C2", "cytotoxicity at 10 µM": -6.72}
{"smiles": "Cc1ccc(CNC2CCCN(Cc3noc(C4CC4)n3)C2)s1", "note": "(stereo not given)", "cytotoxicity at 10 µM": -6.01}
{"smiles": "CCc1nnc2n1CC(CNCc1nc(-c3ccsc3)no1)CC2", "note": "(stereo not given)", "cytotoxicity at 10 µM": -5.34}
{"smiles": "NC(=O)C1CCN(C(=O)C2SCCc3sccc32)CC1", "note": "(stereo not given)", "cytotoxicity at 10 µM": -6.02}
{"smiles": "C[C@@H]1C[C@H]2CN(C(=O)c3cccc4c3OCCO4)C[C@H]2O1", "cytotoxicity at 10 µM": -0.726}
{"smiles": "CN(C)c1cccc(C(=O)NCC(O)c2cccs2)c1", "note": "(stereo not given)", "cytotoxicity at 10 µM": 16.6}
{"smiles": "CCCN(C)C(=O)Nc1ccc(C(=O)NCCC(=O)OC)cc1", "cytotoxicity at 10 µM": 6.62}
{"smiles": "CC(NC(=O)N(C)Cc1ccc2c(c1)OCCO2)c1nncn1C", "note": "(stereo not given)", "cytotoxicity at 10 µM": -2.25}
{"smiles": "Cc1nccn1Cc1cccc(CNC(=O)c2ccn(C)c(=O)c2)c1", "cytotoxicity at 10 µM": 5.82}
{"smiles": "Cc1nn(C)c(C)c1Cc1nc(N(C)C)no1", "cytotoxicity at 10 µM": 7.06}
{"smiles": "O=C(Cn1cccnc1=O)NC(Cc1ccsc1)c1ccccn1", "note": "(stereo not given)", "cytotoxicity at 10 µM": -5.66}
{"smiles": "CC(C)(O)CN1CCN(C(=O)c2cccn2Cc2ccncc2)CC1", "cytotoxicity at 10 µM": -2.59}
{"smiles": "CN1CCN(Cc2cnc3n2CCN(Cc2cccs2)C3)CC1", "cytotoxicity at 10 µM": -3.24}
